SIAE inh: human SIAE inhibition, primary screen; Q9HAT2; SIAE FP-Rh probe binding, fluorescence polarization; inhibition, % at 9.66 µM; 370,000 tested, 0.69% active;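 active = inhibition above a cutoff: mean of compounds within the control limits plus 3 SD of those, cut at about 17% in these data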;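 also: 0% = plate median of compound wells and 100% = probe without SIAE protein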
Target sequence (Q9HAT2 whole entry, looked up): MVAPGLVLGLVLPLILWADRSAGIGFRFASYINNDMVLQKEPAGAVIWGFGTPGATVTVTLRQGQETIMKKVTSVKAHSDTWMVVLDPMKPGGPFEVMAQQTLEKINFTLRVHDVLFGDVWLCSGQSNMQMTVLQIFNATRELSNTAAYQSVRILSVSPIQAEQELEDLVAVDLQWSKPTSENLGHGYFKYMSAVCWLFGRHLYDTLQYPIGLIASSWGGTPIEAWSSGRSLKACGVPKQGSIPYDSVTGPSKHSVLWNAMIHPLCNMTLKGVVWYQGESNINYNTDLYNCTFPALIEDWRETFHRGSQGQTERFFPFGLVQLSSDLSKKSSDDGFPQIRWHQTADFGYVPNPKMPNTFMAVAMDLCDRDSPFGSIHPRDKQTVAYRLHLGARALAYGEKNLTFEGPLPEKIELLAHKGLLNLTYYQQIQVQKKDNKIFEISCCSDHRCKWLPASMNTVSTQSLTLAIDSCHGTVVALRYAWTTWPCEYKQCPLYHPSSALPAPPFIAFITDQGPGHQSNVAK
ABHD4 inh: inhibits mouse alpha/beta hydrolase domain 4; Q8VD66; 370,000 tested, 0.54% active; purified mABHD4, FP-Rh probe fluorescence polarization; inhibition, % at 8.92 µM; AID 720543;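 active = inhibition exceeding the mean over every tested compound plus 3 SD, cut at about 30% in these data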;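 also: 0% = plate median of compound wells and 100% = S159A mutant with DMSO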
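Test system: mABHD4 protein | Buffer or medium: HEPES pH 7.0 buffer, 150 mM NaCl, 0.01% Pluronic F-127 | Probe or stimulus: FP-Rh fluorescent activity-based probe, added after compound pre-incubation | Timing: Pre-incubation 45 min, probe exposure 60 min, at 25 °C | Technique: Fluorescence polarization, excitation 525 nm, emission 598 nm, BODIPY TMR filters | Repeats: Single well per compound (singlicate)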
HTRA1 inhibitor: HTRA1 (human) protease inhibition | AID 504803 | inhibition, % at 5.96 µM | Q92743 | recombinant HTRA1, FP-rhodamine activity-based probe, fluorescence polarization | 340,000 tested, 0.5% active; in the data active = inhibition above about 36%;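 also: 0% = enzyme with DMSO and 100% = wells lacking enzyme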
TCR-CD3 inh: inhibitors of human TCR-CD3 interaction | TAMRA-labeled TCR probe fluorescence, biochemical | inhibition, % at 9.4 µM | 360,000 tested, 0.37% active; in the data active = inhibition above about 19%;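 also: recombinant mutant TCR 2C K166C tagged with TAMRA read by polarization; 0% = receptor in buffer alone and 100% = receptor with positive control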
PRMT1 FP inh: blocks human protein arginine methyltransferase 1 | Q99873 | AID 652257 | inhibition, % at 2.79 µM | recombinant PRMT1, activity-based probe fluorescence polarization | 370,000 tested, 1.3% active;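 active = inhibition above about 21% made by adding two undisclosed values, limit read from the data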
ATG4B inh: blocks human ATG4B protease cleavage of LC3 substrate; ATG4B cleavage of LC3-PLA2, NBD-HPC fluorescence, 1 h; AID 504462; 340,000 tested, 0.51% active; inhibition, % at 8.33 µM; Q9Y4P1; in the data active = inhibition above about 40%
ATG4B conf: ATG4B (human) inhibition, single-dose confirmed | shares compounds with ATG4B inh | ATG4B protease fluorescent substrate cleavage assay | inhibition, % at 8.33 µM | 320 tested, 92% active | AID 504757; in the data active = inhibition above about 39%
PLA2 counter: PLA2 (human) inhibition in ATG4B counter-screen; shares compounds with ATG4B inh; purified PLA2, NBD-C6-HPC fluorescence, 45 min; inhibition, % at 8.33 µM; 1,600 tested, 66% active; AID 588402; in the data active = inhibition above about 50%
Target sequence (P04054 whole entry, looked up): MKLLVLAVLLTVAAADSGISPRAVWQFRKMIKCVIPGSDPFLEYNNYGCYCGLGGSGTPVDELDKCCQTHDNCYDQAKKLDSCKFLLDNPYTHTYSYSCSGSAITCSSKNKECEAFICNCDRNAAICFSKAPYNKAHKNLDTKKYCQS
The depositor's hits bear a star; . = not tested or not shown. Only some compounds are listed: those with a hit (about 2.9% of all), similar ones and a draw of the others.

SMILES	SIAE inh	ABHD4 inh	HTRA1 inhibitor	TCR-CD3 inh	PRMT1 FP inh	ATG4B inh	PLA2 counter	others
O=C(Nc1ccc(Cl)cc1)OC1CCC12CCC(c1ccccc1)CC2 (centres undefined)	-20.8	-30.1	.	.	-5.5	.	.
O=C(COc1ccccc1Cl)N1CCN(c2ccccn2)CC1	0.0	0.6	-4.3	9.8	-3.5	91.9*	-4.7
Nc1nc(SCc2ccccc2[N+](=O)[O-])c2ncn(Cc3ccccc3)c2n1	-4.2	-8.4	-20.9	3.0	-1.5	50.2*	57.8*
OC(c1cc(-c2cccc(Cl)c2)nc2ccccc12)C1CCCCN1 (centres undefined)	-6.1	11.5	0.8	-7.9	-1.0	42.5*	65.8*
O=C(Nc1ccc(Nc2ccccc2)cc1)c1ccc(Cl)cc1	11.2	7.2	11.2	-0.9	-2.4	-3.2	.
CCOc1ccccc1NC(=O)CCC(=O)O	-4.7	0.5	1.4	-0.7	-0.3	1.4	.
CCCOC(=O)c1c(NC(=O)CCC(=O)O)sc2c1CCCCC2	-0.9	2.3	-6.7	-2.8	4.2	4.5	.
CCOC(=O)c1csc(NC(=O)C2CCCN(S(=O)(=O)c3ccc(Br)s3)C2)n1 (centres undefined)	-6.4	-63.0	.	.	-2.1	.	.
CCc1cccc(C)c1NC(=O)CCCSc1nc2ccccc2s1	2.5	-9.3	-7.7	-3.8	-4.1	64.8*	57.4*
Cc1nc(NC(=O)c2ccccc2)sc1-c1csc(NCc2ccccc2)n1	-5.0	4.9	-16.7	4.3	-2.2	45.2*	65.8*
S=C(NCCc1ccc(Cl)cc1)NCc1ccccc1	.	.	-21.0	.	.	64.0*	72.6*
COc1ccc(Br)cc1CNC(=O)C1CCCN(c2nc3ccccc3o2)C1 (centres undefined)	-4.3	3.2	-0.5	0.2	0.6	63.6*	67.7*
CCCCCCCCN1C(=O)[C@@H](CC(=O)NCCC(C)C)C[C@@]2(C(=O)OC)C1=C[C@H](C(C)C)O[C@@H]2C1CC1	7.0	-4.4	.	.	-2.5	.	.
COc1ccc2cc(C=NS(=O)(=O)c3ccc(C)cc3)n(C)c2c1	-2.7	4.4	-6.7	4.0	-1.3	83.0*	74.7*
COc1ccc(S[C@]2(C(=O)N3CCCC3)CC(=O)N(c3ccccc3OC)[C@@H]2c2ccc(OC)cc2)cc1	1.8	1.1	.	.	1.1	.	.
CCCCCC(=O)NC1CCCCN(Cc2ccccc2C)C1=O (centres undefined)	2.0	-1.1	.	.	-6.0	.	.
CCn1c(SCC(=O)NN=Cc2cc(OC)ccc2OC)nnc1-c1ccc(OC)cc1	-1.9	3.5	.	.	-0.5	.	.
O=C(N/N=C/c1coc2ccccc2c1=O)c1cccc([N+](=O)[O-])c1	7.3	4.0	1.8	3.4	-3.0	45.9*	-12.4
O=Cc1cc(Cl)ccc1OCCN1CCC(Cc2ccccc2)CC1	2.0	14.4	-22.7	7.7	-0.1	84.4*	86.8*
O=c1c2ccccc2nc(SCc2ccc([N+](=O)[O-])cc2)n1-c1ccccc1	-0.4	0.7	-10.9	7.0	-1.8	40.0*	49.7
Cc1ccc(S(=O)(=O)C2C(=O)N(C)C3(C)CC2c2ccccc2O3)cc1 (centres undefined)	-4.6	-1.8	0.9	7.6	-2.0	65.9*	74.4*
Cc1ccccc1NC(=S)NCCSc1ccc(Cl)cc1	-1.7	-20.9	-17.1	-3.8	-4.2	45.5*	51.2*
COc1ccc(-c2cc(-c3nnc4sc(Cc5cccs5)nn34)[nH]n2)cc1	-17.9	-21.4	.	.	3.2	.	.
Cc1cc(-c2n[nH]c(=S)n2N=Cc2cccc(Oc3ccccc3)c2)n[nH]1	3.6	2.6	.	.	13.8	.	.
Cc1ccc(S(=O)(=O)c2ccc([N+](=O)[O-])o2)cc1	2.9	-1.1	2.0	-5.6	75.6*	12.4	.
SMILES	SIAE inh	ABHD4 inh	HTRA1 inhibitor	TCR-CD3 inh	PRMT1 FP inh	ATG4B inh	PLA2 counter	others
Cc1ccc(S(=O)(=O)/C(C#N)=C/c2c(N3CC(C)OC(C)C3)nc3c(C)cccn3c2=O)cc1 (centres undefined)	-12.9	0.1	-49.8	-1.2	1.3	43.7*	51.1*
COCCNc1oc(-c2ccc(C)cc2)nc1C#N	-3.5	-9.2	-3.3	0.7	2.3	2.2	.
Cc1nn(Cc2c(F)c(F)c(F)c(F)c2F)c(C)c1NC(=O)c1cccc(COc2ccccc2Cl)c1	-4.8	6.5	7.0	2.4	-3.0	63.4*	56.2*
O=C(Nc1cccc(Cl)c1N1CCCC1)c1cccc(-c2cc3ccccc3oc2=O)c1	-10.4	-1.4	-4.3	-3.5	2.5	49.6*	24.7	ATG4B conf=58.6*
CCOC(=O)c1c(-c2ccc(C)o2)csc1NC(=O)COC(=O)c1cccs1	-4.3	-8.0	-31.6	8.1	2.4	-15.7	.
COCCCN1C(=O)[C@H](CC(=O)NCCC(C)C)[C@]2(C(=O)OC)CCCCC=C12	5.0	2.9	.	.	2.2	.	.
C=CCN(C(=O)[C@@H](C1CC1)[C@@H](O)c1ccc(Cl)cc1)c1ccccc1	1.3	-5.1	.	.	0.4	.	.
O=C(Nc1ccc(Oc2ccccc2)cc1)C1CCCN1S(=O)(=O)c1cccc2cccnc12 (centres undefined)	-1.6	-15.4	.	.	-3.6	.	.
COc1ccc(CCNC(=O)c2cnn(-c3ccccc3)c2N)cc1OC	-0.5	-2.2	.	.	-4.5	.	.
O=C(c1ccc(COc2ccccc2Br)cc1)N1CCCCCC1	0.0	-7.1	-29.7	8.8	-1.0	43.8*	55.4*
Cc1nn(Cc2c(F)c(F)c(F)c(F)c2F)c(C)c1NC(=O)c1ccc(COc2ccc(Cl)cc2Cl)o1	-3.0	-19.0	-49.7	4.0	1.4	88.0*	84.6*
Fc1ccc(CNC(=S)NCc2cccc(Cl)c2)cc1	5.5	-24.1	-16.6	-4.6	-1.6	79.4*	85.6*
CC1CCCN(C(=O)Cc2cn(Cc3cccc(Cl)c3)c3ccccc23)C1 (centres undefined)	1.6	-0.4	-62.2	-0.9	2.3	47.7*	55.8*
O=C(CSc1nnc(-c2ccco2)n1-c1ccc(Cl)cc1)Nc1cccc2ccccc12	-6.4	-7.6	.	.	5.9	.	.
O=C1/C(=C\c2cc(Cl)c(O)c(Cl)c2)SC(=S)N1Cc1ccccc1	-128.2	-87.7	-34.6	-66.4	-7.5	44.5*	60.4*
Cc1cc(NC(=O)COC(=O)[C@@H](NS(=O)(=O)c2ccccc2)C(C)C)no1	-1.2	-4.5	-2.2	-0.4	3.8	-5.4	.
COc1ccc2c(c1OC)C(=O)N1c3ccccc3C(=O)N(c3ccccc3)C21 (centres undefined)	1.6	-0.7	-2.2	0.5	0.3	48.1*	46.5
Cc1ccc(Cn2cc(CN(C(C)(C)C)S(=O)(=O)c3ccccc3Br)nn2)cc1	1.3	0.3	.	.	0.7	.	.
